The record followed here is ChEMBL document CHEMBL2169847, “New tricks for an old natural product: discovery of highly potent evodiamine derivatives as novel antitumor agents by systemic structure-activity relationship analysis and biological evaluations” (J Med Chem, 2012).

The target in data set [1] is T1, DNA topoisomerase 1 (Homo sapiens) (UniProt P11387).
T1 sequence (whole entry): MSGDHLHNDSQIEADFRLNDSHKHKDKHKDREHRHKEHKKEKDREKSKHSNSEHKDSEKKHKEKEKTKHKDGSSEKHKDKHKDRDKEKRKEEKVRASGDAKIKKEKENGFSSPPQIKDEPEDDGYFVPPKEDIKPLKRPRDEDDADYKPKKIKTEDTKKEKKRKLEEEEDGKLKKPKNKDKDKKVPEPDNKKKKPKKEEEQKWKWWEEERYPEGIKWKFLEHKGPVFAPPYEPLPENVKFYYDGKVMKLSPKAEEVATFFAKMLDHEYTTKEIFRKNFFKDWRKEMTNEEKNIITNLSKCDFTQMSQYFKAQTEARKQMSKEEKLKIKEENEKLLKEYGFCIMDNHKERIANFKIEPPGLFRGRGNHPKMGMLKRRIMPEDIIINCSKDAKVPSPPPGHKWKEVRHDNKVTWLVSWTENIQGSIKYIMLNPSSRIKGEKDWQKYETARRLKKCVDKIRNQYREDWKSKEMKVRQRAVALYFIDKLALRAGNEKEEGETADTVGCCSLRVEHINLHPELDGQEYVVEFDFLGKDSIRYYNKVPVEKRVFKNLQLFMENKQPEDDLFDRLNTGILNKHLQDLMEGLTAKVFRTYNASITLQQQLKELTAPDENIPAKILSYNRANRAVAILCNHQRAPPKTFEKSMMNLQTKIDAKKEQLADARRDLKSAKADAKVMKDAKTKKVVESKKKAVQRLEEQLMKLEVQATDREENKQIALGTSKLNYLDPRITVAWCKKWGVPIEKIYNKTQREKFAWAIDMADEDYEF
As to the kind of experiment: Inhibition of Top1 assessed as suppression of supercoiled pBR322 DNA relaxation measuring appearance of short DNA fragments at 100 uM incubated for 15 mins by electrophoresis method.

For a further data set, the system named is MDA-MB-435. The experiment in a line: Cytotoxicity against human MDA-MB-435 cells incubated for 72 hrs by MTT assay. The class given is functional. To be noted: MDA-MB-435, 72 h. In short, it runs like this: (§1)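 MTT assay. Cells seeded at 5 × 10³/well and grown 24 h at 37 °C, 5% CO₂. Compounds added at several concentrations in triplicate wells, with 0.1% DMSO control, for 72 h. MTT then added for 4 h, formazan dissolved in DMSO, and absorbance read at 570 nm. GI₅₀ by Logit method; three experiments.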
Background: Tetrazolium assays rely on reduction of a dye to a coloured formazan, in cell work by metabolically active cells.

In data set [2] the test system is HCT-116. As to the kind of experiment: Cytotoxicity against human HCT116 cells incubated for 72 hrs by MTT assay. The class given is functional. To be noted: HCT-116, 72 h. Put shortly: as §1
The subject of the next data set is A549. As to the kind of experiment: Cytotoxicity against human A549 cells incubated for 72 hrs by MTT assay. To be noted: A549, 72 h. In kind it is functional. Put shortly:
as §1

A further data set has as its system Mus musculus. As to the kind of experiment: Toxicity in BALB/C nude mouse xenografted with human HCT116 cells assessed as reduction in body weight at 2 mg/kg, ip administered as a single dose on 17th day and measured on 30 to 33 days post implantation. Details: dose 2 mg/kg, route intraperitoneal. In kind it is organism-based, HCT-116. To be noted: in vivo. In short, it runs like this: (§2)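 Cells implanted subcutaneously in right axilla of nude mice; dosing began at tumor volume about 100−300 mm³ (day 17). Randomized, six mice per treatment group and eight controls; ip injection. Tumor volume by caliper, TV = 1/2 × a × b², with body weight every 4 days. Mice sacrificed day 30−33 and tumors removed. Mean SEM, Student's t test versus control.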
Background: Xenograft models place foreign cells or tissue in a host animal.

In data set [3] the test system is HCT-116. The experiment in a line: Antitumor activity against human HCT116 cells xenografted in BALB/C nude mouse assessed as tumor growth inhibition at 2 mg/kg, ip administered as a single dose on 17th day and measured on 30 to 33 days post implantation. The class given is functional, organism-based. Details: dose 2 mg/kg. Put shortly:
as §2

For data set [4], the target named is DNA topoisomerase 2-alpha (Homo sapiens) (UniProt P11388). As to the kind of experiment: Inhibition of human Top2alpha assessed as suppression of supercoiled pBR322 DNA relaxation at 50 uM incubated for 30 mins by electrophoresis method.
Chain of DNA topoisomerase 2-alpha (Homo sapiens) (P11388 whole entry, the tested form may be a part): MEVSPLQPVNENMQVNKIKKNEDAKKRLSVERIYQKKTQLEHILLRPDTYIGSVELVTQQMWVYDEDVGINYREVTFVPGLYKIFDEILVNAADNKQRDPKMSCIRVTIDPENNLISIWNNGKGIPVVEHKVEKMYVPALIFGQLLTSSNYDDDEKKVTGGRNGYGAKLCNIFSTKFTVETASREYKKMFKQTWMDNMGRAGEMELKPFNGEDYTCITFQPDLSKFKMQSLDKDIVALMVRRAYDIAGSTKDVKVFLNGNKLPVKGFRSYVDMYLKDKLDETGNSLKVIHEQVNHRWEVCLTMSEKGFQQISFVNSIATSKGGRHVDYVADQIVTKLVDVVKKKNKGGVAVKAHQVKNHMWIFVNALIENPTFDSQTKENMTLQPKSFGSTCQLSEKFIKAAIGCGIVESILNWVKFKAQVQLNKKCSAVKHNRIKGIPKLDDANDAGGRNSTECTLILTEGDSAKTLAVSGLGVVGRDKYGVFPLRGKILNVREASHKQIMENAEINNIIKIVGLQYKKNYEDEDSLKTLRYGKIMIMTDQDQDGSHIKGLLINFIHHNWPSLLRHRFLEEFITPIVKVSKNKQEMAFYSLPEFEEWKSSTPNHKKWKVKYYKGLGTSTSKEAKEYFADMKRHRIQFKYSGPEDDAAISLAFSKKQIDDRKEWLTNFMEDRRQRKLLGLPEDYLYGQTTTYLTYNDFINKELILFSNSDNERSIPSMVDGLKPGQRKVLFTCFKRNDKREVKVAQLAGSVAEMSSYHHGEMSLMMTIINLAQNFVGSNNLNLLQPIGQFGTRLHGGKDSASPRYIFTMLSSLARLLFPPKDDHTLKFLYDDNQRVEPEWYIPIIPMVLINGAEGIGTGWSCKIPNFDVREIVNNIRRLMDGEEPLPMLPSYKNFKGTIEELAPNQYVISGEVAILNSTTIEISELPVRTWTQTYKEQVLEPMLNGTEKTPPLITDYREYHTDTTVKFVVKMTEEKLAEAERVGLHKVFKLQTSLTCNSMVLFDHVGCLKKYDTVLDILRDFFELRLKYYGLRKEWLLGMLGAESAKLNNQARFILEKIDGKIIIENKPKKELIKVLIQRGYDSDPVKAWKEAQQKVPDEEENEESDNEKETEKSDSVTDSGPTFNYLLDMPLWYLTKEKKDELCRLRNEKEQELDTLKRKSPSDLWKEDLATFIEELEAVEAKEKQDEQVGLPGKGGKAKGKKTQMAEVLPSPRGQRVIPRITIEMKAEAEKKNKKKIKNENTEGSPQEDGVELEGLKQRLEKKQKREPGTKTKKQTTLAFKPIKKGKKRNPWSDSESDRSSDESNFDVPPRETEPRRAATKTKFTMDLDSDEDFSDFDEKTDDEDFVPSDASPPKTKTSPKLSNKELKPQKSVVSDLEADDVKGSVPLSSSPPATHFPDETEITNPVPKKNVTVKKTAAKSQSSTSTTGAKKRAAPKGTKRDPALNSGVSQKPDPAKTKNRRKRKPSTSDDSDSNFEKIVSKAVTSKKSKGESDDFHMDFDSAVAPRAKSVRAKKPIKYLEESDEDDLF
Data set [5] addresses T1, DNA topoisomerase 1 (Homo sapiens). As to the kind of experiment: Inhibition of Top1 assessed as suppression of supercoiled pBR322 DNA relaxation measuring appearance of short DNA fragments at 50 uM incubated for 15 mins by electrophoresis method.
For another data set, the system named is SAOS-2. As to the kind of experiment: Cytotoxicity against human Saos2 cells incubated for 72 hrs by MTT assay. The class given is functional. To be noted: SAOS-2, 72 h. In short, it runs like this: as §1
A further data set relates to HL-60. The experiment in a line: Cytotoxicity against human HL60 cells incubated for 72 hrs by MTT assay. The class given is functional. To be noted: HL-60, 72 h. Put shortly: as §1
The next data set deals with PC-3. As to the kind of experiment: Cytotoxicity against human PC3 cells incubated for 72 hrs by MTT assay. In kind it is functional. To be noted: PC-3, 72 h. In short, it runs like this:
as §1

The next data set relates to HepG2. The experiment in a line: Cytotoxicity against human HepG2 cells incubated for 72 hrs by MTT assay. The class given is functional. To be noted: HepG2, 72 h. In short, it runs like this: as §1
For another data set, the system named is U2OS. As to the kind of experiment: Cytotoxicity against human U2OS cells incubated for 72 hrs by MTT assay. In kind it is functional. Put shortly: as §1
For a further data set, the system named is PANC-1. As to the kind of experiment: Cytotoxicity against human PANC1 cells incubated for 72 hrs by MTT assay. In kind it is functional. To be noted: PANC-1, 72 h. Put shortly: as §1
The target of data set [6] is DNA topoisomerase 2-alpha (Homo sapiens) (UniProt P11388). The experiment in a line: Inhibition of human Top2alpha assessed as stabilization of Top2-pBr322 DNA cleavage complex measuring linear DNA formation at 100 uM incubated for 20 mins by electrophoresis method. Put shortly: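 Top2α drug screening kit with 8 units hTop2α and pBR322 plasmid. After reaction, proteinase K (200 μg/mL final) 20 min at 50 °C. Electrophoresis in TAE with 0.5 μg/mL ethidium bromide to resolve nicked, linear, relaxed and supercoiled forms.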

Activity calls are given as the source filed them. The calls are words filed in the database; no cut-off is given here.

One may read the GI50 as the concentration that inhibits growth by half. A higher GI50 goes with less potent growth inhibition.

Regarding `CN1c2ccc(Cl)cc2C(=O)N2CCc3c([nH]c4ccc(O)cc34)C21` (centres undefined), the inhibition entry in data set [1], in data set [4] and in [5] was “Active” throughout. Besides, the GI50 was 0.005 µM in the data set with MDA-MB-435, 0.005 µM with HCT-116 [2] and 0.12 µM in the data set with A549. Besides, the Activity entry in the data set on Mus musculus was “Toxic”. Moreover, in the data set on HCT-116 [3], the TGI entry was “Active”.
As for `Cc1cccc2c1N(C)C1c3[nH]c4ccccc4c3CCN1C2=O` (centres undefined), the inhibition result in data set [1] was “Active”. Moreover, the 50% growth inhibitory concentration (GI50) was determined as 0.084 µM with MDA-MB-435, 0.011 µM in the data set on HCT-116 [2] and 0.23 µM in the data set with A549.
Consider `CC[C@@]1(O)C(=O)OCc2c1cc1n(c2=O)Cc2cc3ccccc3nc2-1` [CAMPTOTHECIN], for which the GI50 with SAOS-2 is greater than 287 µM; with HL-60, less than 0.003 µM; in the data set with PC-3, greater than 287 µM; with HepG2 it was 0.22 µM; with U2OS, greater than 287 µM; with PANC-1, 6.29 µM. The GI50 worked out at 0.033 µM with MDA-MB-435, 0.083 µM in the data set on HCT-116 [2] and 0.17 µM with A549.
For `COc1cc([C@@H]2c3cc4c(cc3[C@@H](O[C@@H]3O[C@@H]5CO[C@@H](C)O[C@H]5[C@H](O)[C@H]3O)[C@H]3COC(=O)[C@H]23)OCO4)cc(OC)c1O`, the inhibition result in [6] and in [4] was “Active” each time.
For the compound `COc1ccc2[nH]c3c(c2c1)CCN1C(=O)c2cc(N)ccc2N(C)C31` (centres undefined), the GI50 with MDA-MB-435 was found to be 12 µM; in the data set on HCT-116 [2], 6.6 µM; in the data set on A549, 62 µM. In [4], the inhibition entry was “Active”.
Regarding `Cc1ccc2c(c1)c1c(n2C(=O)c2ccc(Cl)cc2)C2N(CC1)C(=O)c1ccccc1N2C` (centres undefined), the results for the GI50 with MDA-MB-435, in the data set on HCT-116 [2] and in the data set with A549 were 1.14 µM, 11.4 µM and greater than 200 µM, respectively.
Taken in the same sequence, the figures for `C#CCN(CC#C)c1ccc2c(c1)C(=O)N1CCc3c([nH]c4ccccc34)C1N2C` (centres undefined) were 2.03 µM, 0.21 µM and greater than 200 µM.
For the compound `COc1ccc2[nH]c3c(c2c1)CCn1c-3nc2ccc(F)cc2c1=O`, the GI50 in the data set on MDA-MB-435 is greater than 200 µM; with HCT-116 [2] it was 138 µM; in the data set with A549, greater than 200 µM.
In the case of `CN1c2ccc(Br)cc2C(=O)N2CCc3c([nH]c4ccccc34)C21` (centres undefined), the results for the concentration for 50% growth inhibition (GI50) in the data set on MDA-MB-435, in the data set with HCT-116 [2] and with A549 were 1.5 µM, 14.1 µM and 14.5 µM, respectively.
